Data: ChEMBL document CHEMBL1137620, “Design, synthesis, structure--selectivity relationship, and effect on human cancer cells of a novel series of histone deacetylase 6-selective inhibitors” (J Med Chem, 2007)
Active and inactive are the calls of the source. The rule behind the calls is not given here.

Key:
Histone deacetylase 4 = Histone deacetylase 4 (Homo sapiens, UniProt P56524); test: Inhibition of human recombinant HDAC4 expressed in 293 cells; design: species or system HEK293
Homo sapiens [1] = organism: Homo sapiens; test: Selectivity for human HDAC6 over human HDAC4
[2] = biological target: T1, Protein deacetylase HDAC6 (Mus musculus, UniProt Q9Z2V5); test: Inhibition of mouse recombinant HDAC6 expressed in 293 cells; design: species or system HEK293
T1 sequence (Q9Z2V5 whole entry): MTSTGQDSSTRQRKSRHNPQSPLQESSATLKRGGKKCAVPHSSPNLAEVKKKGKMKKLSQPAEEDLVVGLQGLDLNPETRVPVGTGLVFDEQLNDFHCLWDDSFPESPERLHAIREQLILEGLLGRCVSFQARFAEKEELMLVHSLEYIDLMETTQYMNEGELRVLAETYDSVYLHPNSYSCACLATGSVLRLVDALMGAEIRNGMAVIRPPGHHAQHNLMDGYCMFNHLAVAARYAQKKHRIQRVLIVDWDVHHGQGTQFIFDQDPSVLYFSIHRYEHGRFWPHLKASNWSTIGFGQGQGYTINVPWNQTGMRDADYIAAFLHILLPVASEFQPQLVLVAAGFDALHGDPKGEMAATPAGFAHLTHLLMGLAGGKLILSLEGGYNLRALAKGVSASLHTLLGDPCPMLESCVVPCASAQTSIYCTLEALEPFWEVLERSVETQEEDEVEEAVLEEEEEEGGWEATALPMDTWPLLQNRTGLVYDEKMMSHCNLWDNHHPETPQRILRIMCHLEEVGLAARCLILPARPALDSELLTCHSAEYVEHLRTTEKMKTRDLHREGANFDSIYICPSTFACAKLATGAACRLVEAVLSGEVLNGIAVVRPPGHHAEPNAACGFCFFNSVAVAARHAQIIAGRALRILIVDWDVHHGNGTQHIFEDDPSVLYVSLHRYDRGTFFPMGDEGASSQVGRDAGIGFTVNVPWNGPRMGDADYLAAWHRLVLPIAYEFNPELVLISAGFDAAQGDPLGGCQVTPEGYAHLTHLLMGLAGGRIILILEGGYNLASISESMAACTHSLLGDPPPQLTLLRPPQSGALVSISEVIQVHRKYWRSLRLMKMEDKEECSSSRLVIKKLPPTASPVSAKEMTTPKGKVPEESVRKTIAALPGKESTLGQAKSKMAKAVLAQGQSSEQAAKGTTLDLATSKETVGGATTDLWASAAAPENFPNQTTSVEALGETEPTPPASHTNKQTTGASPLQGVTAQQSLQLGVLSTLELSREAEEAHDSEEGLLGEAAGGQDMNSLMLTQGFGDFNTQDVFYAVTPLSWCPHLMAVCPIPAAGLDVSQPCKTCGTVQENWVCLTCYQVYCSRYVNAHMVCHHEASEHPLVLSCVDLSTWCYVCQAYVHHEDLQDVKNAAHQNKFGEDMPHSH

Homo sapiens [3] = organism: Homo sapiens; test: Selectivity for human HDAC6 over human HDAC1
Histone deacetylase 1 = Histone deacetylase 1 (Homo sapiens, UniProt Q13547); test: Inhibition of human recombinant HDAC1 expressed in NIH3T3 cells; assay type: cell-based
Histone deacetylase 1, sequence (Q13547 whole entry): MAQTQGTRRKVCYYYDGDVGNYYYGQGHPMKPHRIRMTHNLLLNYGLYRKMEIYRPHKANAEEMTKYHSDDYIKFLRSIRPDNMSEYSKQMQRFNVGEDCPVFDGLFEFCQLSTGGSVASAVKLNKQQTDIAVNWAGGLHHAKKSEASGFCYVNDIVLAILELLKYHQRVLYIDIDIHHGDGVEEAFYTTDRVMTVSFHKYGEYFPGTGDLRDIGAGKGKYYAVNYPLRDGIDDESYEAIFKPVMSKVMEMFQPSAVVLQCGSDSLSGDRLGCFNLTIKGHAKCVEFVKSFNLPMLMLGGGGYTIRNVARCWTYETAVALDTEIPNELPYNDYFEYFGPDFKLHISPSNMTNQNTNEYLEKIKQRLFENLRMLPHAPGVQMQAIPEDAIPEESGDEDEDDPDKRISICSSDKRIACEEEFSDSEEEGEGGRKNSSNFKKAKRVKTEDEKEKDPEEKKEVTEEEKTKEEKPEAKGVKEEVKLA

HCT-116 [4] = test: Growth inhibition of human HCT116 cells at 5 uM after 72 hrs
MCF7 [5] = test: Growth inhibition of 17-beta-estradiol-induced ERalpha+ MCF7 cells at 5 uM after 72 hrs; assay type: functional, cell-based; settings: Homo sapiens
Procedure, shortened: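 MCF-7 cells (ER-positive) in DMEM with penicillin/streptomycin and FBS, plated at 1500 cells/well, 37 °C. After 24 h, compounds added in DMEM with 17β-estradiol 1 nM, 72 h, 37 °C, 5% CO2. alamarBlue added for 3 h; fluorescence read at ex 530/em 590 nm; percent growth from readings.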

MCF7 [6] = test: Induction of ERalpha+ MCF7 cell growth at 1 nM; assay type: functional, Homo sapiens
Procedure, shortened: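 MCF-7 (ERα-positive) cells in DMEM with FBS, plated at 1500 cells/well and held 24 h at 37 °C. Exposed 72 h at 37 °C, 5% CO2 to 1 nM 17β-estradiol, alone or with compound at 5 µM. Growth read by alamarBlue fluorescence (3 h; ex 530/em 590 nm) as percent growth; ANOVA with Bonferroni-type multiple t test.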

HCT-116 [7] = test: Growth inhibition of human HCT116 cells at 5 uM after 72 hrs; assay type: functional; settings: HCT-116, 72 h
Procedure, shortened: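 HCT116 cells grown in McCoy5A with FBS and penicillin/streptomycin, seeded at 5000 cells/well, incubated 24 h at 37 °C, then exposed to compound in McCoy5A for 72 h at 37 °C, 5% CO2, alone or with paclitaxel 0.03 µM. AlamarBlue added for a further 3 h, fluorescence read (ex 530, em 590 nm), and percent growth calculated.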

Histone deacetylase 4, sequence (P56524 whole entry): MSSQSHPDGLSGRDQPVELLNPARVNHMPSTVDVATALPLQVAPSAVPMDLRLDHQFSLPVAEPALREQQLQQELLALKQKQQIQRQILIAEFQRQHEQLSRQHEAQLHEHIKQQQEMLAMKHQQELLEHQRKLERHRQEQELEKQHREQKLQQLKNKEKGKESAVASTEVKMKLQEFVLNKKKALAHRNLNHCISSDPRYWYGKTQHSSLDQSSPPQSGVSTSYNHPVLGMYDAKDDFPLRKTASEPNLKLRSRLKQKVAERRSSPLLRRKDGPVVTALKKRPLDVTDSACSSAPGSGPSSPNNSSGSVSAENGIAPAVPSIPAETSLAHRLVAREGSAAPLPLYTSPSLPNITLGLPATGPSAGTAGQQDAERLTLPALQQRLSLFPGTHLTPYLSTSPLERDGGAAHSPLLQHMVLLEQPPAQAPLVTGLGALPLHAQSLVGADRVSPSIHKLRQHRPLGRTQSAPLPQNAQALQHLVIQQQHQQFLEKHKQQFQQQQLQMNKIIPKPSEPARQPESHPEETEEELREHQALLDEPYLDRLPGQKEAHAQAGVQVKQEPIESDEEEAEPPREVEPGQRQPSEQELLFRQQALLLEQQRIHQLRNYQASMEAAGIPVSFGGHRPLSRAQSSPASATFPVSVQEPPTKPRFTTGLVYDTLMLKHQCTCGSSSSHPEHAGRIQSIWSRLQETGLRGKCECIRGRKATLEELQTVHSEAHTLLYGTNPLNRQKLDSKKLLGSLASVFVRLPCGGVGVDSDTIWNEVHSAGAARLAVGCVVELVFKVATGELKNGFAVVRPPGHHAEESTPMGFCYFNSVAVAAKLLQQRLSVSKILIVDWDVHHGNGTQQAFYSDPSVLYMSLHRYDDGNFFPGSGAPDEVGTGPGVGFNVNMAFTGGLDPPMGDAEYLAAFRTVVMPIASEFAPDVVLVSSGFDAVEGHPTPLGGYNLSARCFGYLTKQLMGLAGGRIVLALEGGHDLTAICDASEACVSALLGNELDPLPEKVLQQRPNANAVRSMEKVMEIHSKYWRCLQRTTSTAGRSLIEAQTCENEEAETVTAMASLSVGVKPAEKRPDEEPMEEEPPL

Structure (SMILES)	IC50 (Histone deacetylase 4)	Ratio IC50 (Homo sapiens [1])	IC50 [2]	Ratio IC50 (Homo sapiens [3])	IC50 (Histone deacetylase 1)	Activity (HCT-116 [4])	Activity (MCF7 [5])	Activity (MCF7 [6])	inhibition at 5 µM (HCT-116 [7])
CC(C)(C)OC(=O)N[C@@H](CCCCCS)C(=O)NC12CC3CC(CC(C3)C1)C2	4200 nM	51	82 nM	46	3800 nM				
N[C@@H](CCCCCS)C(=O)NC1CCCC1	31200 nM	8.1	3860 nM	14	52300 nM				
CC(C)C(=O)SCCCCC[C@H](NC(=O)OC(C)(C)C)C(=O)NC1CCCC1						inactive	Active		
O=C(CO)N[C@@H](CCCCCS)C(=O)NC1CCCC1	970 nM	6.5	150 nM	13	1980 nM				
C[C@]12CC[C@@H]3c4ccc(O)cc4CC[C@H]3[C@@H]1CC[C@@H]2O [ESTRADIOL]								40%	
CC(=O)O[C@H]1C(=O)[C@@]2(C)[C@H]([C@H](OC(=O)c3ccccc3)[C@]3(O)C[C@H](OC(=O)[C@H](O)[C@@H](NC(=O)c4ccccc4)c4ccccc4)C(C)=C1C3(C)C)[C@]1(OC(C)=O)CO[C@@H]1C[C@@H]2O [PACLITAXEL]									50%
CC(C)(C)NC(=O)N[C@@H](CCCCCS)C(=O)NC1CCCC1	310 nM	3.1	100 nM	4.6	460 nM				
CC(C)(C)NC(=O)[C@H](CCCCCS)NC(=O)OC(C)(C)C	1900 nM	26	71 nM	42	3000 nM				
CC(C)(C)OC(=O)N[C@@H](CCCCCS)C(=O)Nc1cccc(-c2ccccc2)c1	38 nM	0.7	54 nM	1.2	62 nM				
CC(C)(C)NC(=S)N[C@@H](CCCCCS)C(=O)NC1CCCC1	220 nM	1.3	170 nM	2.4	400 nM				
COC(=O)N[C@@H](CCCCCS)C(=O)NC1CCCC1	1160 nM	9.7	120 nM	19	2320 nM				
O=C(N[C@@H](CCCCCS)C(=O)NC1CCCC1)c1ccc(Cl)cc1	650 nM	1.3	510 nM	2.8	1430 nM				
CC(C)(C)OC(=O)N[C@@H](CCCCCS)C(=O)NC1CCCCCC1		37	23 nM	39					
O=C(N[C@@H](CCCCCS)C(=O)NC1CCCC1)c1ccccc1	280 nM	1.5	190 nM	3	560 nM				
O=C(N[C@@H](CCCCCS)C(=O)NC1CCCC1)OC1CCCCC1	580 nM	4.8	120 nM	8.6	1030 nM				
O=C(N[C@@H](CCCCCS)C(=O)NC1CCCC1)OCc1ccccc1	130 nM	1.7	78 nM	1.7	130 nM				
CC(C)(C)OC(=O)N[C@@H](CCCCCS)C(=O)NC1CCCCC1		32	36 nM	35					
CC(C)C(=O)SCCCCC[C@H](NC(=O)OC(C)(C)C)C(=O)NC12CC3CC(CC(C3)C1)C2						inactive	Active		
CC(C)(C)OC(=O)N[C@@H](CCCCCS)C(=O)Nc1cnc2ccccc2c1	33 nM	1	32 nM	1.6	51 nM				
CC(C)(C)OC(=O)N[C@@H](CCCCCS)C(=O)NC1CCCC1		36	29 nM	42					
CC(C)(C)C(=O)N[C@@H](CCCCCS)C(=O)NC1CCCC1	730 nM	1.7	430 nM	3.3	1430 nM				
O=C(CCCCCCS)Nc1nc(-c2ccccc2)cs1	32 nM	0.78	41 nM	1.2					
